Key:
Type in all cases: functional
[1] = Growth inhibition of human ovarian cancer cells after 48 hrs; conditions: Cancer cell lines
Procedure, shortened: (§1)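 NCI in vitro disease-oriented human tumor cell line screen. Compounds passing a one-dose primary assay (MCF-7, NCI-H460, SF-268; pass = growth of any line reduced to 32% or less) were tested on the 60-line panel over a 5-log dose range. Compounds were dissolved in DMSO, with under 1% DMSO in final dilutions, and tested in duplicate at 6×10^4 cells/ml. Cells were incubated at 37 °C in 5% CO2 for 48 h, then diluted 10-fold in saline and counted with a Coulter counter, with counts corrected for dilution. Controls held PBS/DMSO at identical dilutions. GI50 was reported per line and as subpanel/full-panel mean-graph midpoint.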

[2] = Growth inhibition of human leukemia cells after 48 hrs; conditions: Leukemia cell; procedure, shortened: as §1
[3] = Growth inhibition of human melanoma cells after 48 hrs; conditions: Melanoma cell; procedure, shortened: as §1
RPMI-8226 = assay: Growth inhibition of human RPMI8226 cells after 48 hrs; conditions: RPMI-8226, 48 h; procedure, shortened: as §1
CCRF-CEM = assay: Growth inhibition of human CCRF-CEM cells after 48 hrs; procedure, shortened: as §1
NSCLC = assay: Growth inhibition of human NSCLC cells after 48 hrs; procedure, shortened: as §1
T47D = assay: Growth inhibition of human T47D cells after 48 hrs; procedure, shortened: as §1
K562 = assay: Growth inhibition of human K562 cells after 48 hrs; conditions: K562, 48 h; procedure, shortened: as §1
[4] = Growth inhibition of human breast cancer cells after 48 hrs; conditions: Cancer cell lines; procedure, shortened: as §1
UACC-257 = assay: Growth inhibition of human UACC257 cells after 48 hrs; conditions: UACC-257, 48 h; procedure, shortened: as §1
[5] = Growth inhibition of human CNS cancer cells after 48 hrs; conditions: Cancer cell lines; procedure, shortened: as §1
[6] = Growth inhibition of human renal cancer cells after 48 hrs; conditions: Cancer cell lines; procedure, shortened: as §1
HL-60(TB) = assay: Growth inhibition of human HL-60(TB) cells after 48 hrs; conditions: HL-60, 48 h
Procedure, shortened: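 NCI 60-cell-line screen over a 5-log dose range. Compounds were dissolved in DMSO, final DMSO under 1%. Duplicate wells were seeded at 6×10^4 cells/ml, with PBS/DMSO vehicle controls at identical dilutions. Cells were incubated 48 h at 37 °C in humidified 5% CO2, diluted 10-fold in saline, and counted by Coulter counter with dilution correction. GI50 read-out.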

SF-539 = assay: Growth inhibition of human SF539 cells after 48 hrs; conditions: SF-539, 48 h; procedure, shortened: as §1
[7] = Growth inhibition of human prostate cancer cells after 48 hrs; conditions: Cancer cell lines; procedure, shortened: as §1
SK-MEL-2 = assay: Growth inhibition of human SK-MEL-2 cells after 48 hrs; conditions: SK-MEL-2, 48 h; procedure, shortened: as §1
MCF7 = assay: Growth inhibition of human MCF7 cells after 48 hrs; conditions: MCF7, 48 h; procedure, shortened: as §1
[8] = Growth inhibition of human Colon cancer cells after 48 hrs; conditions: Cancer cell lines; procedure, shortened: as §1
[9] = read-out: LC50 (the source's name)

SMILES: NS(=O)(=O)c1ccc(CNc2nc(-c3cccs3)nc3ccc(I)cc23)cc1
- GI50 [1]: 15.7 µM
- LC50 [1]: 89.1 µM
- TGI [1]: 42.6 µM
- GI50 [2]: 23.9 µM
- TGI [2]: 72.3 µM
- GI50 [3]: 16 µM
- LC50 (lethal concentration 50%) [3]: 58.3 µM
- TGI [3]: 30.5 µM
- GI50 (RPMI-8226): 19 µM
- TGI (RPMI-8226): 50 µM
- CC50 (RPMI-8226; [9]): > 100 µM
- GI50 (CCRF-CEM): 22 µM
- TGI (CCRF-CEM): 60 µM
- CC50 (CCRF-CEM; [9]): > 100 µM
- GI50 (NSCLC): 14.7 µM
- LC50 (concentration killing 50% of cells) (NSCLC): 82.2 µM
- TGI (NSCLC): 37 µM
- GI50 (T47D): 0.2 µM
- LC50 (T47D): 82 µM
- TGI (T47D): 18 µM
- GI50 (K562): 37 µM
- LC50 (concentration killing 50% of cells) (K562): > 100 µM
- TGI (K562): > 100 µM
- GI50 [4]: 12.3 µM
- LC50 [4]: 80.8 µM
- TGI [4]: 32.1 µM
- GI50 (UACC-257): 14 µM
- LC50 (UACC-257): 54 µM
- TGI (UACC-257): 28 µM
- GI50 [5]: 18.2 µM
- TGI [5]: 42.4 µM
- CC50 [5, 9]: 89 µM
- GI50 [6]: 13.6 µM
- TGI [6]: 36.1 µM
- CC50 [6, 9]: 88.1 µM
- GI50 (HL-60(TB)): 30 µM
- TGI (HL-60(TB)): > 100 µM
- CC50 (HL-60(TB); [9]): > 100 µM
- GI50 (SF-539): 11 µM
- TGI (SF-539): 31 µM
- CC50 (SF-539; [9]): 85 µM
- GI50 [7]: 17.1 µM
- TGI [7]: 41.8 µM
- CC50 [7, 9]: 80.8 µM
- GI50 (SK-MEL-2): 18 µM
- LC50 (SK-MEL-2): 61 µM
- TGI (SK-MEL-2): 33 µM
- GI50 (MCF7): 0.6 µM
- TGI (MCF7): 16 µM
- CC50 (MCF7; [9]): > 100 µM
- GI50 [8]: 16.7 µM
- LC50 [8]: 66.4 µM
- TGI [8]: 37.3 µM

— ChEMBL document CHEMBL1158347, “Substituted quinazolines, part 3. Synthesis, in vitro antitumor activity and molecular modeling study of certain 2-thieno-4(3H)-quinazolinone analogs” (2009)
